The text below walks through data of ChEMBL document CHEMBL1154321, “Benzoxazole piperidines as selective and potent somatostatin receptor subtype 5 antagonists” (Bioorg Med Chem Lett, 2009).

For one data set, the species on record is Homo sapiens. Nature of the data set: Selectivity ratio of Ki for human histamine H1 receptor to Ki for human SST5 receptor.
Data set [1] concerns the target Somatostatin receptor type 2 (Homo sapiens, UniProt P30874). Briefly: Displacement of SST14 from human recombinant SST2 receptor. Put shortly: (§1)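 Membranes prepared by sonication from cells expressing the SST receptor subtype, incubated with radiolabeled 11-Tyr SST-14 tracer and test compound at varying concentrations; non-labeled SST-14 defined non-specific binding. Incubation stopped by glass-fiber filtration, bound radioactivity counted; IC50 for half-maximal binding inhibition estimated and Ki derived.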

The target of data set [2] is Somatostatin receptor type 3 (Homo sapiens, UniProt P32745). Briefly: Displacement of SST14 from human recombinant SST3 receptor. The essentials: as §1
Chain of Somatostatin receptor type 3 (P32745 whole entry): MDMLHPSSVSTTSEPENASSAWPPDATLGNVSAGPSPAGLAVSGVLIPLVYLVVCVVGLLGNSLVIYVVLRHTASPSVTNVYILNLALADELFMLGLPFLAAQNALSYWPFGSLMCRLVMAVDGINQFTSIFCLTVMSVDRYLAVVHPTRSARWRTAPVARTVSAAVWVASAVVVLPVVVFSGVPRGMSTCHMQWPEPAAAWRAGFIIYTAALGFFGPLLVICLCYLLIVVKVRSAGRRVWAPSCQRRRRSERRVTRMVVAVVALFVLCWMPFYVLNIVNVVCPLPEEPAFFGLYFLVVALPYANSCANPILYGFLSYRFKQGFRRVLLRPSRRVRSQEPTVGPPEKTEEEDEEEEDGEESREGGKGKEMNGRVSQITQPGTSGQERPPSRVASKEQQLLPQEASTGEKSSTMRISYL
Data set [3] deals with Somatostatin receptor type 4 (Homo sapiens, UniProt P31391). Briefly: Displacement of SST14 from human recombinant SST4 receptor. Put shortly:
as §1

Data set [4] concerns the target 5-hydroxytryptamine receptor 2B (Homo sapiens, UniProt P41595). Briefly: Binding affinity to human 5HT2B receptor.
The next data set concerns the target hERG (KCNH2) (Homo sapiens, UniProt Q12809). Nature of the data set: (§2) Inhibition of human ERG expressed in CHO cells by patch clamp technique. The conditions noted are these: human, CHO cells expressing human ERG. Format: cell-based.
Data set [5] in a line: Dissociation constant, pKa by spectrophotometry. It counts as physicochemical.
A short description of data set [6]: Clearance in Wistar rat administered as single dose. It counts as ADME, organism-based. The conditions noted are these: in vivo.
A short description of data set [7]: Volume of distribution at steady state in Wistar rat administered as single dose. The conditions noted are these: in vivo, read-out: Vdss. It counts as ADME, organism-based.
A short description of data set [8]: Terminal half-life in Wistar rat administered as single dose. It counts as ADME, organism-based. The conditions noted are these: in vivo, read-out: beta t1/2 (converted).
A short description of data set [9]: Oral bioavailability in Wistar rat administered as single dose. The conditions noted are these: in vivo. Format: ADME, organism-based.
Data set [10] concerns the target T1, Somatostatin receptor type 5 (Homo sapiens, UniProt P35346). Nature of the data set: Displacement of SST14 from human recombinant SST5 receptor expressed in CHO cells by radioligand binding assay. It counts as cell-based. Put shortly:
as §1

For data set [11], the target named is Somatostatin receptor type 1 (Homo sapiens, UniProt P30872). Briefly: Displacement of SST14 from human recombinant SST1 receptor. Put shortly:
as §1

A short description of data set [12]: Solubility in phosphate buffer at pH 6.5 by lyophilization solubility assay. It counts as physicochemical. The essentials:
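Lyophilized DMSO stock solutions redissolved in 50 mM phosphate buffer, pH 6.5; solubility read spectrophotometrically.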

Data set [13] in a line: sPermeability by PAMPA. It counts as ADME. As to conditions: read-out: permeability. Put shortly:
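Parallel artificial membrane permeation; Pe categorized as low (<0.1), medium (0.1–1.0) or high (>1.0).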

Data set [14] in a line: Octanol-TAPSO partition coefficient, log D at pH 7.4 by spectrophotometry. Format: physicochemical. The conditions noted are these: octanol/TAPSO buffer. The essentials:
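Spectrophotometric log D in 1-octanol/50 mM TAPSO buffer, pH 7.4, containing 5% (v/v) DMSO.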

The target in data set [15] is T1, Somatostatin receptor type 5. Briefly: Antagonist activity at human SST5 receptor expressed in CHO cells assessed as inhibition of forskolin-induced cAMP release by TR-FRET assay. Format: functional, cell-based. Put shortly: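 Transfected cells incubated with forskolin, 0.15 nM SST-14 and test compound at varying concentrations; cellular cAMP measured by FRET-based assay. IC50 taken as concentration half-maximally reversing the SST-14 effect, read from concentration-versus-cAMP curves.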
(In TR-FRET formats the signal depends on donor and acceptor labels being close together.)

In data set [16] the target is Voltage-gated inwardly rectifying potassium channel KCNH2 (Homo sapiens, UniProt Q12809). The data set is described as §2. It counts as cell-based.
Chain of Voltage-gated inwardly rectifying potassium channel KCNH2 (Q12809 whole entry): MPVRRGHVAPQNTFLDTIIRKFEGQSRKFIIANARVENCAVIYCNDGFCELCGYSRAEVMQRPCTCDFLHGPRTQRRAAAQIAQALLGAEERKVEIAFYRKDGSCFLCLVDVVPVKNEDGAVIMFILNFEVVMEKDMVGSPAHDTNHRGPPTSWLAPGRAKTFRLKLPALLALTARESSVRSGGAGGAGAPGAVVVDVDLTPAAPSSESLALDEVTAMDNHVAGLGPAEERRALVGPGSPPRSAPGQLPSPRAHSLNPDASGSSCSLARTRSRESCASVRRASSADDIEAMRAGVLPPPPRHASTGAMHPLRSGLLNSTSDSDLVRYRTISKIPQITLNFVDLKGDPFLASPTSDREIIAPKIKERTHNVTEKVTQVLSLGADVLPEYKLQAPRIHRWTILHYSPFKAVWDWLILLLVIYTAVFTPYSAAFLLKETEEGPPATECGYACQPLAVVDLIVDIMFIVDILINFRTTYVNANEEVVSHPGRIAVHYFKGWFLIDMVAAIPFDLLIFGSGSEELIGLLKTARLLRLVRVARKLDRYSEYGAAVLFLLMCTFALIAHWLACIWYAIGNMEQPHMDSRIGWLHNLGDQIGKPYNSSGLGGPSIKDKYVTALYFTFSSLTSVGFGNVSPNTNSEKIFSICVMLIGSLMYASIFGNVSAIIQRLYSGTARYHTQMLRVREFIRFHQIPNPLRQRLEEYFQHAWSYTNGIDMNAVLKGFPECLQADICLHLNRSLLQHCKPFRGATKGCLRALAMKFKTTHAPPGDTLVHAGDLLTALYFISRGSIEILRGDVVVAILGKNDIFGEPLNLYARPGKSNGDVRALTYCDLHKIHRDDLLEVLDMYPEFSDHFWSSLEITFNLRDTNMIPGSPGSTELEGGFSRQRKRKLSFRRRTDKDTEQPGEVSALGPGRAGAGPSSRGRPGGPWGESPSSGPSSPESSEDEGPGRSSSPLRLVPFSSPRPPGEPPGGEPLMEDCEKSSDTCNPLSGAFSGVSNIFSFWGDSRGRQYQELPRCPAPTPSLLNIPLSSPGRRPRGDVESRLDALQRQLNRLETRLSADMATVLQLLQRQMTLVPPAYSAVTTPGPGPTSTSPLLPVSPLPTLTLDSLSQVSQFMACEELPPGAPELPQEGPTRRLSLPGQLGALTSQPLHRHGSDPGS

Values after ≈ are worked out from the molar mass of the structure shown.

T1 sequence (P35346 whole entry): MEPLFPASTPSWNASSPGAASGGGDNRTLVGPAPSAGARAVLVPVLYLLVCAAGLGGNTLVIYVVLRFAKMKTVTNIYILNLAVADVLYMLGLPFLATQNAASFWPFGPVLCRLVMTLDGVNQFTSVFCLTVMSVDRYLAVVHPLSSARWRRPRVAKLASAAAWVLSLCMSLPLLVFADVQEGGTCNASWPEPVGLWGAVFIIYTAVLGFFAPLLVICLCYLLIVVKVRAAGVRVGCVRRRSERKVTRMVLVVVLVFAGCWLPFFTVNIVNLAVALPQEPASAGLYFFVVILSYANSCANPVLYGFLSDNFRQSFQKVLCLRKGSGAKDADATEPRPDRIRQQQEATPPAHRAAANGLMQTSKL
Chain of Somatostatin receptor type 2 (P30874 whole entry): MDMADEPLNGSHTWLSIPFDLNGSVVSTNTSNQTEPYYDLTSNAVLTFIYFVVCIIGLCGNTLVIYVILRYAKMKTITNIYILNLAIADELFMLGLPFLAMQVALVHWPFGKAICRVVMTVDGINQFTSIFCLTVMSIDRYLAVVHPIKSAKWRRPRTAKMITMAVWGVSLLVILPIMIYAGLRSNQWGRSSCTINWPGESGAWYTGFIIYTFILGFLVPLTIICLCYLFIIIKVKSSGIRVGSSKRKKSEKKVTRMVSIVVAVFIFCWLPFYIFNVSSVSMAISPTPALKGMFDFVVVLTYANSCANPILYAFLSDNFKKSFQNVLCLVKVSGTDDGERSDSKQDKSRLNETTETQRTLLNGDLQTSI
Chain of Somatostatin receptor type 4 (P31391 whole entry): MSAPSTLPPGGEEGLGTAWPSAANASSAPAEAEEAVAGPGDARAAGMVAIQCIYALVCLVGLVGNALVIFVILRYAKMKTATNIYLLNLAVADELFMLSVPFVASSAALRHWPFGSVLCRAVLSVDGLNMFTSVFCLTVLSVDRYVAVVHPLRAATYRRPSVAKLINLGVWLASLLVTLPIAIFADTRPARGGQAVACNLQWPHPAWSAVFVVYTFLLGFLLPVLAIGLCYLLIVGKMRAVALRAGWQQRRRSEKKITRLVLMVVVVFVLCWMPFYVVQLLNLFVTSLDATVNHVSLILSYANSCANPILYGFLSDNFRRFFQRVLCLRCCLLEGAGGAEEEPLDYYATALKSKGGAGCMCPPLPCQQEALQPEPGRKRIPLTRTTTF
Chain of Somatostatin receptor type 1 (P30872 whole entry): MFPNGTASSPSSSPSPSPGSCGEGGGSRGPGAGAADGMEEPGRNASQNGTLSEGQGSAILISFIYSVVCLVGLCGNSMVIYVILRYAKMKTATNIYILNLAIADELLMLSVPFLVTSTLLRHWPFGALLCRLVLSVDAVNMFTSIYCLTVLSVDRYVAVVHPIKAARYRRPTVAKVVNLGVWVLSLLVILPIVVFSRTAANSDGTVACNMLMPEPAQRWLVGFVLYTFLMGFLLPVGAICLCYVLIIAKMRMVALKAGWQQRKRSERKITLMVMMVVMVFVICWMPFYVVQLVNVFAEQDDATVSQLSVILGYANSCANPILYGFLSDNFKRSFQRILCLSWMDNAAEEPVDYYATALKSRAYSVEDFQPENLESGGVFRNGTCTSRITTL
Chain of hERG (KCNH2) (Q12809 whole entry): as the sequence (Q12809 whole entry) above
Chain of 5-hydroxytryptamine receptor 2B (P41595 whole entry): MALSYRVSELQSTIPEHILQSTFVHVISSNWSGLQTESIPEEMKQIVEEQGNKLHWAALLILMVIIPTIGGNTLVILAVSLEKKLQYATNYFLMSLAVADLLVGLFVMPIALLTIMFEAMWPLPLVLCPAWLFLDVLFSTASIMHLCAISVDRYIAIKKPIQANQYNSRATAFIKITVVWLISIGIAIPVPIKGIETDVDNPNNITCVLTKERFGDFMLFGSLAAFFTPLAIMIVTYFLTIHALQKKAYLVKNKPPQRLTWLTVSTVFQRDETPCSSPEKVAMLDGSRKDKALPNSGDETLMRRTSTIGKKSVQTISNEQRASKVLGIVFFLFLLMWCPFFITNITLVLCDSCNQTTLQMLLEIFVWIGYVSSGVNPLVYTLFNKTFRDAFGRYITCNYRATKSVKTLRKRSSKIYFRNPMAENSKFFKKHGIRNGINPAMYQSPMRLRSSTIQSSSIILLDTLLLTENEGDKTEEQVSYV

Usually Ki stands for a measure of affinity in units of concentration, obtained from inhibition or displacement. In general, IC50 refers to the concentration needed to halve the response being measured. In general, pKa refers to the pH at which an ionisable group is half protonated. Usually clearance stands for the rate of elimination divided by the concentration. High values mean efficient removal, low ones inefficient removal. The bioavailability is dose-corrected exposure relative to a reference, in per cent. On to `CCOc1cc(CN2CCC(Nc3nc4ccccc4o3)CC2)ccc1OC`, for which the Ratio Ki in the data set listed under Homo sapiens was determined as 5.2. The Ki is greater than 10 µM in [1], greater than 10 µM in [2], greater than 10 µM in [3] and 0.041 µM in data set [4]. The same compound yielded an IC50 against hERG (KCNH2) of less than 0.1 µM. The compound also yielded a pKa in [5] of 8.3. The clearance in data set [6] came to 84 mL/min/kg. In [7], the Vd is 4.1 L/kg. Besides, in [8], the half-life is 0.7 h. This compound yielded a bioavailability in data set [9] of 6%.

What is called solubility is the concentration that dissolves in the medium under given conditions. A higher solubility goes with much dissolved substance. As a reminder, the logD is lipophilicity at a set pH, counting ionised and neutral species. A low value points to lower lipophilicity. Turning to `CCOc1cc(CN2CCC(Nc3nc4ccc(C(=O)O)cc4o3)CC2)cc(OCC)c1F`, the Ki in [10] was 0.018 µM; in data set [11], greater than 10 µM; in [1], greater than 10 µM; in [2], greater than 10 µM; in data set [3], greater than 10 µM. In data set [12], this compound showed a solubility of 6 µg/mL (≈ 13.1 µM). For the same compound, the Papp in [13] worked out at 2.89 ×10⁻⁶ cm/s. The same compound yielded a logD in [14] of 1.33. For the same compound, the IC50 in data set [15] amounted to 0.072 µM. In addition, the clearance in [6] turned out to be 20 mL/min/kg. In [7], the Vd stood at 1.5 L/kg. For the same compound, the half-life in data set [8] was 2.4 h. Besides, the bioavailability in data set [9] stood at 39%.

For `CCOc1cc(CN2CCC(Nc3nc4ccc(C(=O)O)cc4o3)CC2)ccc1Cl`, the Ki is 0.023 µM in data set [10]; greater than 10 µM in data set [11]; greater than 10 µM in data set [1]; greater than 10 µM in [2]; greater than 10 µM in data set [3]. The IC50 in data set [16] is greater than 10 µM; in data set [15] it was 0.098 µM. The solubility in [12] came out at 7 µg/mL (≈ 16.3 µM). In addition, the Papp in data set [13] was 3.6 ×10⁻⁶ cm/s. The logD in data set [14] was found to be 1.39. The same compound showed a clearance in [6] of 27 mL/min/kg. The Vd in [7] came out at 4.3 L/kg. For the same compound, the half-life in data set [8] was 3.1 h. In [9], this compound returned a bioavailability of 57%.
